Experimental data pooled from the literature.
Each line is one published result; the experiments were not run side by side.
Target: Serine/threonine-protein kinase 38 (STK38, Homo sapiens, UniProt Q15208)

SMILES	observed	technique	concentration	remaining binding [%]
Nc1ncc2c(n1)-c1c([nH]c3ccc(C#CC4CC4)cc13)CCCC2	binding	competition with immobilised ligand	1 µM	87
CCOC(=O)c1cc2cc(-c3cc(C(=O)NCc4ccc(C(=O)O)cc4)nn3C)ccc2[nH]1	cell-free assay	competition with immobilised ligand	0.1 µM	95
CCN1CCN(Cc2ccc(C(=O)Nc3ccc(C)c(Oc4ccc5c(c4)CC(=O)N5)c3)cc2C(F)(F)F)CC1	binding	competition with immobilised ligand	1 µM	100
Cc1c[nH]c2nccc(Oc3c(F)cc(Nc4cc(Cl)nc(N)n4)cc3F)c12	cell-free assay	competition with immobilised ligand	0.1 µM	89
COc1cnc(Nc2cccc(S(N)(=O)=O)c2)nc1N1CCN(c2ccccc2)C(=O)C1	binding	competition with immobilised ligand	1 µM	84
FC(F)(F)Oc1cccc(-c2cnc3ccc(-c4ccncc4)nn23)c1	cell-free assay	competition with immobilised ligand	5 µM	80
N[C@@H]1CCN(c2nccc(-c3cnn4ncccc34)n2)C1	binding		1 µM	84
O=C(NCC1CCOCC1)c1n[nH]cc1NC(=O)c1c(F)cccc1F	binding	competition with immobilised ligand	1 µM	84
Cc1cnc(Nc2ccc(C(=O)N3CCC(N4CCCC4)CC3)cc2)nc1-c1cc2ccccc2s1	binding	competition with immobilised ligand	1 µM	79
Cn1nc(C(F)(F)F)cc1-c1cnc(N2CCc3cc(S(=O)(=O)Nc4c(F)cc(Cl)cc4F)cc(N4CCCC4=O)c32)nc1	cell-free assay	competition with immobilised ligand	1 µM	97
CN(C)c1nccc(-c2cnc3ncccn23)n1	binding		1 µM	79
COc1cnc(Nc2cccc(S(N)(=O)=O)c2)nc1N1CCN(c2ccccc2)CC1	binding	competition with immobilised ligand	1 µM	78
O=C(c1ccc(Nc2nccc(-c3cc4ccccc4s3)n2)cc1)N1CCC(N2CCCC2)CC1	binding	competition with immobilised ligand	1 µM	76
Cc1cnn2ncc(-c3ccnc(N(C)C)n3)c2c1	binding		1 µM	100
O=C(NCc1ncc(C(F)(F)F)cc1Cl)c1ccc2c(c1)C1(CCS(=O)(=O)CC1)[C@H](C1CC1)N2S(=O)(=O)c1ccc(F)cc1	cell-free assay	competition with immobilised ligand	1 µM	92
C[C@@H]1CCN(c2nccc(-c3cnn4ncccc34)n2)C1	binding		1 µM	72
COc1ccc2cc(OCC3(C(=O)O)CN(C(=O)c4ccc(F)cc4)C3)ccc2c1	cell-free assay	competition with immobilised ligand	1 µM	98
CN(CCCC(F)(F)F)c1nccc(-c2cnn3ncccc23)n1	binding		1 µM	100
C[C@@]1(Cc2ccc(C#N)cc2)C(=O)N(c2cc(Cl)cc(Cl)c2)c2ncc(C(=O)NC3(c4nc(C5CCC5)no4)CC3)n21	cell-free assay	competition with immobilised ligand	1 µM	100
O=C(NCCCN1CCOCC1)c1ccc(Nc2ncc(Cl)c(-c3ccc(Cl)s3)n2)cc1	binding	competition with immobilised ligand	1 µM	76
CN(C)c1nccc(-c2cnn3ncccc23)n1	binding		1 µM	74
